Measurements from different studies.
Protocols differ between the studies behind these lines.
Target: Serine/threonine-protein kinase ULK3 (ULK3, Homo sapiens, UniProt Q6PHR2)
One construct used (Q6PHR2 1-472): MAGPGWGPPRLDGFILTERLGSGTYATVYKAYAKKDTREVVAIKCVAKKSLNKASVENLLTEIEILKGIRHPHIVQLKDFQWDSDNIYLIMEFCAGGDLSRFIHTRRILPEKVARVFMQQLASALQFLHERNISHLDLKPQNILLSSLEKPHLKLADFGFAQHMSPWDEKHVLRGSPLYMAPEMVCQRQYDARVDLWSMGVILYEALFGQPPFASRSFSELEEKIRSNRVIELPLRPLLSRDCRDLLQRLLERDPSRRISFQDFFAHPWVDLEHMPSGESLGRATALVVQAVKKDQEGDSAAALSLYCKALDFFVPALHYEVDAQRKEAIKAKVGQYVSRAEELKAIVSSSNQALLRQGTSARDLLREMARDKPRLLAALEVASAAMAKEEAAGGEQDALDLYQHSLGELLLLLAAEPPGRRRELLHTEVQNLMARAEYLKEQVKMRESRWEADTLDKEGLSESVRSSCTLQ

| Compound | read-out | technique | concentration | remaining binding [%] |
| --- | --- | --- | --- | --- |
| CN(c1nccc(-c2cnn3ncccc23)n1)C1CC1 | binding |  | 1 µM | 100 |
| c1cncc(-c2cccc(Nc3nccc(NC4CCCCC4)n3)c2)c1 | binding | competition with immobilised ligand | 10 µM | 44 |
| C[C@H](c1ccc(F)cc1)N(Cc1cccc(C(=O)O)c1)C(=O)c1cnc2ccccc2c1 | cell-free assay | competition with immobilised ligand | 1 µM | 82 |
| N[C@@H]1CCN(c2nccc(-c3cnn4ncccc34)n2)C1 | binding |  | 1 µM | 100 |
| COc1cnc(Nc2cccc(S(N)(=O)=O)c2)nc1N1CCN(c2ccccc2)CC1 | binding | competition with immobilised ligand | 1 µM | 79 |
| O=C(O)[C@H]1[C@H](Cn2nnc3ccccc3c2=O)CC[C@@H]1C(=O)c1ccc(OCCC2CCOCC2)cc1 | cell-free assay | competition with immobilised ligand | 1 µM | 85 |
| Nc1ncc2c(n1)-c1c([nH]c3ccc(C#CC4CC4)cc13)CCCC2 | binding | competition with immobilised ligand | 1 µM | 86 |
| c1cnn2ncc(-c3ccnc(N4CCC45COC5)n3)c2c1 | binding |  | 1 µM | 64 |
| O=C(NCC1CCOCC1)c1n[nH]cc1NC(=O)c1c(F)cccc1F | binding | competition with immobilised ligand | 1 µM | 85 |
| F[C@@H]1CCN(c2nccc(-c3cnn4ncccc34)n2)C1 | binding |  | 1 µM | 100 |
| O=C(NCCCN1CCOCC1)c1ccc(Nc2ncc(Cl)c(-c3ccc(Cl)s3)n2)cc1 | binding | competition with immobilised ligand | 1 µM | 6.5 |
| CNC(=O)[C@@H]1CC[C@@H](n2c(-c3ccc4cnccc4c3)nc3ccc(C(=O)NCc4cccc(C(N)=O)c4)cc32)C1 | binding | competition with immobilised ligand | 1 µM | 88 |
| CC(=O)Nc1c(C(C)=O)c(=O)n(C)c2nc(-c3ccc(Cl)cc3Cl)c(-c3ccc(Cl)cc3)cc12 | cell-free assay | competition with immobilised ligand | 1 µM | 75 |
| O=C(c1ccc(Nc2nccc(-c3cc4ccccc4s3)n2)cc1)N1CCC(N2CCCC2)CC1 | binding | competition with immobilised ligand | 1 µM | 0.4 |
| O=C(NCc1ncc(C(F)(F)F)cc1Cl)c1ccc2c(c1)C1(CCS(=O)(=O)CC1)[C@@H](C1CC1)N2S(=O)(=O)c1ccc(F)cc1 | cell-free assay | competition with immobilised ligand | 1 µM | 69 |
| O=C(NCCCN1CCOCC1)c1ccc(Nc2nccc(-c3cc4ccccc4s3)n2)cc1 | binding | competition with immobilised ligand | 1 µM | 3.2 |
| Cn1cc(Cl)c2c(Oc3c(F)cc(Nc4cc(Cl)nc(N)n4)cc3F)ccnc21 | cell-free assay | competition with immobilised ligand | 0.1 µM | 85 |
| CN(C)c1nccc(-c2cnc3ncccn23)n1 | binding |  | 1 µM | 75 |
| CS(=O)(=O)N1CCCC(NC(=O)[C@H](CCC2CCCCC2)NC(=O)c2ccc(CNC(=O)c3cnc4ccccn34)cc2)C1 (some centres unmarked) | cell-free assay | competition with immobilised ligand | 0.1 µM | 100 |
| COc1ncc2cc3ccccc3nc2c1C#N | cell-free assay | competition with immobilised ligand | 5 µM | 91 |
